≈ marks a conversion by molar mass, not a printed value. Calls of active or inactive are those of the source. The rule behind the calls is not given here.
What was measured:
Escherichia coli [1] = test: Antimicrobial activity against Escherichia coli ATCC 35218 assessed as diameter of inhibition zone at 40 uM after 24 hrs by Kirby -Baur disc diffusion method; type: functional; settings: ATCC 35218, 24 h, read-out: DIZ
Outline: (§1)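 Kirby-Bauer disc diffusion was used. Acetone stocks (160 µM) were serially doubled down to 80, 40 and 20 µM. 4 µL of each went onto 5 mm sterile paper discs, which were dried 30 min at 50 °C. Inoculum was 1.5 × 10⁸ CFU/mL diluted to 3 × 10² CFU/mL, and 50 µL was spread on Mueller-Hinton agar. After 24 h at 37 °C the inhibition-zone diameter was measured. Ciprofloxacin served as positive control.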

Trichoderma viride [2] = test: Antifungal activity against Trichoderma viride MTCC 1107 after 48 hrs; type: functional; settings: MTCC 1107, 48 h
Pseudomonas aeruginosa [3] = test: Antimicrobial activity against Pseudomonas aeruginosa ATCC 15499 after 24 hrs by broth micro serial dilution method; type: functional; settings: ATCC 15499, 24 h
Outline: (§2)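 This was broth microdilution in autoclaved Mueller-Hinton broth. 150 µL of compound per well was serially diluted […], and 50 µL of test organism was added. Plates were incubated 24 h at 37 °C and optical density was read.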

Aspergillus niger [4] = test: Antifungal activity against Aspergillus niger MTCC 1108 after 48 hrs; type: functional; settings: MTCC 1108, 48 h
Aspergillus flavus [5] = test: Antifungal activity against Aspergillus flavus MTCC 1021 assessed as zone of inhibition at 20 uM after 48 hrs by disc diffusion method; type: functional
Outline: (§3)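 Spores from 4-day potato dextrose agar cultures, suspended in sterile water at 1.5 × 10⁵ CFU/mL. 0.2 mL was spread on potato dextrose agar. 5 mm filter-paper discs soaked with test compound were laid on the lawn. Incubation was 48 h at 28 °C, then the inhibition zone was measured in mm. Fluconazole was the positive control and acetone the negative control.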

Salmonella typhi [6] = test: Antimicrobial activity against Salmonella typhi ATCC 23564 after 24 hrs by broth micro serial dilution method; type: functional, Salmonella enterica subsp. enterica serovar Typhi; settings: Salmonella enterica, ATCC 23564, 24 h
Aspergillus niger [7] = test: Antifungal activity against Aspergillus niger MTCC 1108 assessed as zone of inhibition at 20 uM after 48 hrs by disc diffusion method; type: functional; outline: as §3
Salmonella typhi [8] = test: Antimicrobial activity against Salmonella typhi ATCC 23564 assessed as diameter of inhibition zone at 40 uM after 24 hrs by Kirby -Baur disc diffusion method; type: functional, Salmonella enterica subsp. enterica serovar Typhi; settings: Salmonella enterica, ATCC 23564, 24 h; read-out: DIZ
Escherichia coli [9] = test: Antimicrobial activity against Escherichia coli ATCC 35218 after 24 hrs by broth micro serial dilution method; type: functional; settings: ATCC 35218, 24 h; outline: as §2
QG-56 = test: Cytotoxicity against human QG56 cells after 24 hrs by MTT assay; type: functional, cell-based
Outline: (§4)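 The MTT assay seeded 5 × 10⁴ cells per well and grew them 24 h in RPMI 1640 with compound at 2.5–200 µM. Medium without cells was the blank and adriamycin the positive control. MTT was added for 4 h at 37 °C, formazan was solubilised, and absorbance was read at 570 nm. IC50 is the concentration that cuts viability 50% against untreated cells.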

Trichoderma viride [10] = test: Antifungal activity against Trichoderma viride MTCC 1107 assessed as zone of inhibition at 20 uM after 48 hrs by disc diffusion method; type: functional; settings: MTCC 1107, 48 h, read-out: IZ; outline: as §3
Bacillus cereus [11] = test: Antimicrobial activity against Bacillus cereus MTCC 7350 assessed as diameter of inhibition zone at 20 uM after 24 hrs by Kirby -Baur disc diffusion method; type: functional; settings: MTCC 7350, 24 h, read-out: DIZ; outline: as §1
Mus musculus = test: Antiinflammatory activity in mouse assessed as inhibition of carrageenan-induced increase in paw volume at 200 mg/kg administered 1 hr prior to carrageenan challenge measured after 3 hrs relative to control; type: functional
Outline: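 Mice were fasted 2 h and placed in groups of five. Controls received saline i.p. Phenylbutazone was given at 100 mg/kg i.p., curcumin at 200 mg/kg i.p., and derivatives at 200 mg/kg. After 1 h, 0.1 mL of 1% carrageenan in saline was injected subplantar into the right hind paw. Paw volume was followed by plethysmometer for 3 h, and % inhibition was calculated as (Vc − Vt)/Vc × 100.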

Curvularia lunata [12] = test: Antifungal activity against Curvularia lunata MTCC 581 assessed as zone of inhibition at 20 uM after 48 hrs by disc diffusion method; type: functional; settings: MTCC 581, 48 h, read-out: IZ; outline: as §3
Aspergillus flavus [13] = test: Antifungal activity against Aspergillus flavus MTCC 1021 assessed as zone of inhibition at 40 uM after 48 hrs by disc diffusion method; type: functional; settings: MTCC 1021, 48 h, read-out: IZ; outline: as §3
Aspergillus niger [14] = test: Antifungal activity against Aspergillus niger MTCC 1108 assessed as zone of inhibition at 40 uM after 48 hrs by disc diffusion method; type: functional; settings: MTCC 1108, 48 h, read-out: IZ; outline: as §3
Escherichia coli [15] = test: Antimicrobial activity against Escherichia coli ATCC 35218 assessed as diameter of inhibition zone at 20 uM after 24 hrs by Kirby -Baur disc diffusion method; type: functional; settings: ATCC 35218, 24 h, read-out: DIZ; outline: as §1
Staphylococcus aureus [16] = test: Antimicrobial activity against Staphylococcus aureus ATCC 11632 assessed as diameter of inhibition zone at 20 uM after 24 hrs by Kirby -Baur disc diffusion method; type: functional; settings: ATCC 11632, 24 h, read-out: DIZ; outline: as §1
Staphylococcus aureus [17] = test: Antimicrobial activity against Staphylococcus aureus ATCC 11632 assessed as diameter of inhibition zone at 80 uM after 24 hrs by Kirby -Baur disc diffusion method; type: functional; settings: ATCC 11632, 24 h, read-out: DIZ; outline: as §1
Salmonella typhi [18] = test: Antimicrobial activity against Salmonella typhi ATCC 23564 assessed as diameter of inhibition zone at 20 uM after 24 hrs by Kirby -Baur disc diffusion method; type: functional, Salmonella enterica subsp. enterica serovar Typhi; settings: Salmonella enterica, ATCC 23564, 24 h; read-out: DIZ
Aspergillus flavus [19] = test: Antifungal activity against Aspergillus flavus MTCC 1021 assessed as zone of inhibition at 80 uM after 48 hrs by disc diffusion method; type: functional; settings: MTCC 1021, 48 h, read-out: IZ; outline: as §3
HepG2 = test: Cytotoxicity against human HepG2 cells after 24 hrs by MTT assay; type: functional, cell-based; outline: as §4
Staphylococcus aureus [20] = test: Antimicrobial activity against Staphylococcus aureus ATCC 11632 assessed as diameter of inhibition zone at 40 uM after 24 hrs by Kirby -Baur disc diffusion method; type: functional; settings: ATCC 11632, 24 h, read-out: DIZ; outline: as §1
Pseudomonas aeruginosa [21] = test: Antimicrobial activity against Pseudomonas aeruginosa ATCC 15499 assessed as diameter of inhibition zone at 40 uM after 24 hrs by Kirby -Baur disc diffusion method; type: functional; settings: ATCC 15499, 24 h, read-out: DIZ; outline: as §1
Trichoderma viride [22] = test: Antifungal activity against Trichoderma viride MTCC 1107 assessed as zone of inhibition at 80 uM after 48 hrs by disc diffusion method; type: functional; settings: MTCC 1107, 48 h, read-out: IZ; outline: as §3
Aspergillus niger [23] = test: Antifungal activity against Aspergillus niger MTCC 1108 assessed as zone of inhibition at 80 uM after 48 hrs by disc diffusion method; type: functional; settings: MTCC 1108, 48 h, read-out: IZ; outline: as §3
Staphylococcus aureus [24] = test: Antimicrobial activity against Staphylococcus aureus ATCC 11632 after 24 hrs by broth micro serial dilution method; type: functional; settings: ATCC 11632, 24 h; outline: as §2
Aspergillus flavus [25] = test: Antifungal activity against Aspergillus flavus MTCC 1021 after 48 hrs; type: functional; settings: MTCC 1021, 48 h
HeLa = test: Cytotoxicity against human HeLa cells after 24 hrs by MTT assay; type: functional, cell-based; outline: as §4
Pseudomonas aeruginosa [26] = test: Antimicrobial activity against Pseudomonas aeruginosa ATCC 15499 assessed as diameter of inhibition zone at 20 uM after 24 hrs by Kirby -Baur disc diffusion method; type: functional; settings: ATCC 15499, 24 h, read-out: DIZ; outline: as §1
Escherichia coli [27] = test: Antimicrobial activity against Escherichia coli ATCC 35218 assessed as diameter of inhibition zone at 80 uM after 24 hrs by Kirby -Baur disc diffusion method; type: functional; settings: ATCC 35218, 24 h, read-out: DIZ; outline: as §1
Bacillus cereus [28] = test: Antimicrobial activity against Bacillus cereus MTCC 7350 assessed as diameter of inhibition zone at 40 uM after 24 hrs by Kirby -Baur disc diffusion method; type: functional; settings: MTCC 7350, 24 h, read-out: DIZ; outline: as §1
Bacillus cereus [29] = test: Antimicrobial activity against Bacillus cereus MTCC 7350 after 24 hrs by broth micro serial dilution method; type: functional; settings: MTCC 7350, 24 h; outline: as §2
Salmonella typhi [30] = test: Antimicrobial activity against Salmonella typhi ATCC 23564 assessed as diameter of inhibition zone at 80 uM after 24 hrs by Kirby -Baur disc diffusion method; type: functional, Salmonella enterica subsp. enterica serovar Typhi; settings: Salmonella enterica, ATCC 23564, 24 h; read-out: DIZ
Pseudomonas aeruginosa [31] = test: Antimicrobial activity against Pseudomonas aeruginosa ATCC 15499 assessed as diameter of inhibition zone at 80 uM after 24 hrs by Kirby -Baur disc diffusion method; type: functional; settings: ATCC 15499, 24 h, read-out: DIZ; outline: as §1
Curvularia lunata [32] = test: Antifungal activity against Curvularia lunata MTCC 581 assessed as zone of inhibition at 80 uM after 48 hrs by disc diffusion method; type: functional; settings: MTCC 581, 48 h, read-out: IZ; outline: as §3
Curvularia lunata [33] = test: Antifungal activity against Curvularia lunata MTCC 581 after 48 hrs; type: functional; settings: MTCC 581, 48 h
Bacillus cereus [34] = test: Antimicrobial activity against Bacillus cereus MTCC 7350 assessed as diameter of inhibition zone at 80 uM after 24 hrs by Kirby -Baur disc diffusion method; type: functional; settings: MTCC 7350, 24 h, read-out: DIZ; outline: as §1
Curvularia lunata [35] = test: Antifungal activity against Curvularia lunata MTCC 581 assessed as zone of inhibition at 40 uM after 48 hrs by disc diffusion method; type: functional; settings: MTCC 581, 48 h, read-out: IZ; outline: as §3
HCT-116 = test: Cytotoxicity against human HCT116 cells after 24 hrs by MTT assay; type: functional, cell-based; outline: as §4
Trichoderma viride [36] = test: Antifungal activity against Trichoderma viride MTCC 1107 assessed as zone of inhibition at 40 uM after 48 hrs by disc diffusion method; type: functional; settings: MTCC 1107, 48 h, read-out: IZ; outline: as §3

## COc1cc(/C=C/C(O)=C/C(/C=C/c2ccc(O)c(OC)c2)=N/c2ccc(S(=O)(=O)Nc3cc(C)on3)cc2)ccc1O
Escherichia coli [1]
  zone of inhibition at 40 µM: 21 mm
Trichoderma viride [2]
  MIC: 80 µM (≈ 48.3 µg/mL)
Pseudomonas aeruginosa [3]
  MIC: 20 µM (≈ 12.1 µg/mL)
Aspergillus niger [4]
  MIC: 40 µM (≈ 24.1 µg/mL)
Aspergillus flavus [5]
  inhibition zone (IZ): inactive
Salmonella typhi [6]
  MIC: 20 µM (≈ 12.1 µg/mL)
Aspergillus niger [7]
  inhibition zone (IZ): inactive
Salmonella typhi [8]
  zone of inhibition at 40 µM: 17 mm
Escherichia coli [9]
  MIC: 20 µM (≈ 12.1 µg/mL)
QG-56
  IC50: 50 µM
Trichoderma viride [10]
  zone of inhibition at 20 µM: 9 mm
Bacillus cereus [11]
  zone of inhibition at 20 µM: 13 mm
Mus musculus
  inhibition in vivo at 200 mg/kg: 33.8%
Curvularia lunata [12]
  zone of inhibition at 20 µM: 9 mm
Aspergillus flavus [13]
  zone of inhibition at 40 µM: 9 mm
Aspergillus niger [14]
  zone of inhibition at 40 µM: 9 mm
Escherichia coli [15]
  zone of inhibition at 20 µM: 19 mm
Staphylococcus aureus [16]
  zone of inhibition at 20 µM: 17 mm
Staphylococcus aureus [17]
  zone of inhibition at 80 µM: 24 mm
Salmonella typhi [18]
  zone of inhibition at 20 µM: 12 mm
Aspergillus flavus [19]
  zone of inhibition at 80 µM: 11 mm
HepG2
  IC50: 25 µM
Staphylococcus aureus [20]
  zone of inhibition at 40 µM: 21 mm
Pseudomonas aeruginosa [21]
  zone of inhibition at 40 µM: 23 mm
Trichoderma viride [22]
  zone of inhibition at 80 µM: 13 mm
Aspergillus niger [23]
  zone of inhibition at 80 µM: 12 mm
Staphylococcus aureus [24]
  MIC: 20 µM (≈ 12.1 µg/mL)
Aspergillus flavus [25]
  MIC: > 80 µM
HeLa
  IC50: 50 µM
Pseudomonas aeruginosa [26]
  zone of inhibition at 20 µM: 17 mm
Escherichia coli [27]
  zone of inhibition at 80 µM: 27 mm
Bacillus cereus [28]
  zone of inhibition at 40 µM: 18 mm
Bacillus cereus [29]
  MIC: 20 µM (≈ 12.1 µg/mL)
Salmonella typhi [30]
  zone of inhibition at 80 µM: 20 mm
Pseudomonas aeruginosa [31]
  zone of inhibition at 80 µM: 25 mm
Curvularia lunata [32]
  zone of inhibition at 80 µM: 11 mm
Curvularia lunata [33]
  MIC: 80 µM (≈ 48.3 µg/mL)
Bacillus cereus [34]
  zone of inhibition at 80 µM: 21 mm
Curvularia lunata [35]
  zone of inhibition at 40 µM: 10 mm
HCT-116
  IC50: 25 µM
Trichoderma viride [36]
  zone of inhibition at 40 µM: 11 mm
